Results published in ChEMBL document CHEMBL3862014, “Synthesis and anti-inflammatory activity of paeonol analogues in the murine model of complete Freund's adjuvant induced arthritis” (Bioorg Med Chem Lett, 2016).
Calls of active or inactive are those of the source. The rule behind the calls is not given here.

Key:
[1] = Antioxidant activity assessed as hydroxyl radical scavenging activity measured 10 mins after H2O2 addition by pyronin B dye based assay; type: functional
Method in brief: (§1)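 In vitro radical scavenging was reported as IC50 (mM) alongside a positive control. Data are mean ± s, n = 6, with experiments run in triplicate.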

[2] = Antioxidant activity assessed as DPPH radical scavenging activity incubated for 30 mins in dark; type: functional; method in brief: as §1
[3] = Antioxidant activity assessed as superoxide radical scavenging activity measured every 30 secs for 6 mins in presence of superoxide generator pyrogallol; type: functional; method in brief: as §1
[4] = Antioxidant activity assessed as ABTS radical scavenging activity after 6 mins by spectrophotometric analysis; type: functional; method in brief: as §1
[5] = Solubility of the compound in water; type: physicochemical; details: buffer
[6] = tested on: Mus musculus; assay: Antioxidant activity in Kunming mouse CFA-induced arthritis model assessed as total antioxidant capacity in serum at 25 mg/kg/day, po for 1 week administered on day 8 post CFA induction by ELISA (reference value: 2.9 +/- 0.5 U/ml); type: functional
[7] = tested on: Mus musculus; assay: Antiinflammatory activity in Kunming mouse CFA-induced arthritis model assessed as PGE2 level in serum at 100 mg/kg/day, po for 1 week administered on day 8 post CFA induction by ELISA (reference value: 207 +/- 2.1 ng/L); type: functional
[8] = tested on: Mus musculus; assay: Antioxidant activity in Kunming mouse CFA-induced arthritis model assessed as total antioxidant capacity in serum at 100 mg/kg/day, po for 1 week administered on day 8 post CFA induction by ELISA (reference value: 2.9 +/- 0.5 U/ml); type: functional
[9] = tested on: Mus musculus; assay: Antiinflammatory activity in Kunming mouse CFA-induced arthritis model assessed as COX-2 level in serum at 25 mg/kg/day, po for 1 week administered on day 8 post CFA induction by ELISA (reference value: 85.3 +/- 0.1 ng/L); type: functional
[10] = tested on: Mus musculus; assay: Antioxidant activity in Kunming mouse CFA-induced arthritis model assessed as malondialdehyde level in serum at 25 mg/kg/day, po for 1 week administered on day 8 post CFA induction by ELISA (reference value: 15.5 +/- 1.1 nmol/ml); type: functional
[11] = tested on: Mus musculus; assay: Antioxidant activity in Kunming mouse CFA-induced arthritis model assessed as malondialdehyde level in serum at 100 mg/kg/day, po for 1 week administered on day 8 post CFA induction by ELISA (reference value: 15.5 +/- 1.1 nmol/ml); type: functional
[12] = tested on: Mus musculus; assay: Antioxidant activity in Kunming mouse CFA-induced arthritis model assessed as superoxide dismutase activity in serum at 25 mg/kg/day, po for 1 week administered on day 8 post CFA induction by ELISA (reference value: 66.7 +/- 0.9 U/ml); type: functional
[13] = tested on: Mus musculus; assay: Antiinflammatory activity in Kunming mouse CFA-induced arthritis model assessed as inhibition of paw swelling at 100 mg/kg/day, po for 1 week administered on day 8 post CFA induction measured every 2 days during compound dosing; type: functional
Method in brief: (§2)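 Dosing began seven days after the model was established, at 100 mg·kg⁻¹·d⁻¹ (high) or 25 mg·kg⁻¹·d⁻¹ (low). Inhibition of paw swelling was expressed in %, with celecoxib as reference group.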

[14] = tested on: Mus musculus; assay: Antioxidant activity in Kunming mouse CFA-induced arthritis model assessed as superoxide dismutase activity in serum at 100 mg/kg/day, po for 1 week administered on day 8 post CFA induction by ELISA (reference value: 66.7 +/- 0.9 U/ml); type: functional
[15] = tested on: Mus musculus; assay: Antiinflammatory activity in Kunming mouse CFA-induced arthritis model assessed as PGE2 level in serum at 25 mg/kg/day, po for 1 week administered on day 8 post CFA induction by ELISA (reference value: 207 +/- 2.1 ng/L); type: functional
[16] = tested on: Mus musculus; assay: Antiinflammatory activity in Kunming mouse CFA-induced arthritis model assessed as inhibition of paw swelling at 25 mg/kg/day, po for 1 week administered on day 8 post CFA induction measured every 2 days during compound dosing; type: functional, organism-based; method in brief: as §2
[17] = tested on: Mus musculus; assay: Antiinflammatory activity in Kunming mouse CFA-induced arthritis model assessed as COX-2 level in serum at 100 mg/kg/day, po for 1 week administered on day 8 post CFA induction by ELISA (reference value: 85.3 +/- 0.1 ng/L); type: functional
[18] = tested on: Mus musculus; assay: Antiinflammatory activity in Kunming mouse CFA-induced arthritis model assessed as inhibition of paw swelling at 100 mg/kg/day, po for 1 week administered on day 8 post CFA induction measured after day 3 during compound dosing; type: functional, organism-based; method in brief: as §2
[19] = tested on: Mus musculus; assay: Antioxidant activity in Kunming mouse CFA-induced arthritis model assessed as malondialdehyde level in serum at 30 mg/kg/day, po for 1 week administered on day 8 post CFA induction by ELISA (reference value: 15.5 +/- 1.1 nmol/ml); type: functional
[20] = tested on: Mus musculus; assay: Antioxidant activity in Kunming mouse CFA-induced arthritis model assessed as superoxide dismutase activity in serum at 30 mg/kg/day, po for 1 week administered on day 8 post CFA induction by ELISA (reference value: 66.7 +/- 0.9 U/ml); type: functional
[21] = tested on: Mus musculus; assay: Antiinflammatory activity in Kunming mouse CFA-induced arthritis model assessed as inhibition of paw swelling at 30 mg/kg/day, po for 1 week administered on day 8 post CFA induction measured every 2 days during compound dosing; type: functional, organism-based
[22] = tested on: Mus musculus; assay: Antiinflammatory activity in Kunming mouse CFA-induced arthritis model assessed as COX-2 level in serum at 30 mg/kg/day, po for 1 week administered on day 8 post CFA induction by ELISA (reference value: 85.3 +/- 0.1 ng/L); type: functional
[23] = tested on: Mus musculus; assay: Antioxidant activity in Kunming mouse CFA-induced arthritis model assessed as total antioxidant capacity in serum at 30 mg/kg/day, po for 1 week administered on day 8 post CFA induction by ELISA (reference value: 2.9 +/- 0.5 U/ml); type: functional
[24] = tested on: Mus musculus; assay: Antiinflammatory activity in Kunming mouse CFA-induced arthritis model assessed as PGE2 level in serum at 30 mg/kg/day, po for 1 week administered on day 8 post CFA induction by ELISA (reference value: 207 +/- 2.1 ng/L); type: functional

Compound	IC50 [1] [mM]	IC50 [2] [mM]	IC50 [3] [mM]	IC50 [4] [mM]	also measured
CCOc1cc(OC)ccc1C(C)=O	35.3	39.6	6.6	37.7	solubility [5]: Soluble
CCCCCCCCCCCCCCCCOc1cc(OC)c(Br)cc1C(C)=O	0.1	6.5	1.8	4.6	Activity [6]: 6.5 U/ml; Activity [7]: 150.1 ng/L; Activity [8]: 11.6 U/ml; Activity [9]: 63.9 ng/L; Activity [10]: 7.5 nmol/mL; Activity [11]: 5.8 nmol/mL; Activity [12]: 73.9 U/ml; inhibition in vivo at 100 mg/kg/day [13]: 45%; Activity [14]: 76.2 U/ml; Activity [15]: 189.3 ng/L; inhibition [16]: Active; Activity [17]: 64.7 ng/L
CCCCCCCCCCCCCCOc1cc(OC)c(Br)cc1C(C)=O	13.2	16.1	6.8	8.7	
CCCCOc1cc(OC)c(Br)cc1C(C)=O	56.9	42.3	38.2	34.1	
CCCCCCCCCCCCCCOc1cc(OC)ccc1C(C)=O	57	43.6	35.9	38	
CCCCCCCCCCOc1cc(OC)ccc1C(C)=O	57.4	40.1	26.6	41.7	
CCCCCCOc1cc(OC)c(Br)cc1C(C)=O	53.1	42.4	34	35.7	
CCOc1cc(OC)c(Br)cc1C(C)=O	57.7	46.8	37.9	36	solubility [5]: Soluble
CCCCCCCCOc1cc(OC)c(Br)cc1C(C)=O	38.1	39	30.9	32	
CCCCCCCCCCCCOc1cc(OC)ccc1C(C)=O	65.6	37.4	28.5	40.7	
CCCCOc1cc(OC)ccc1C(C)=O	57.2	43.3	15.6	36.3	
CCCCCCCCCCCCCCCCOc1cc(OC)ccc1C(C)=O	61.5	39.4	39.4	36.3	Activity [6]: 11.1 U/ml; Activity [7]: 159.4 ng/L; Activity [8]: 16.9 U/ml; Activity [9]: 65.2 ng/L; Activity [10]: 9.7 nmol/mL; Activity [11]: 8.8 nmol/mL; Activity [12]: 72.1 U/ml; inhibition in vivo at 100 mg/kg/day [13]: 65%; Activity [14]: 80.7 U/ml; inhibition [18]: Active; Activity [15]: 182.2 ng/L; inhibition [16]: Active; Activity [17]: 64.4 ng/L
CCCCCCCCCCCCOc1cc(OC)c(Br)cc1C(C)=O	23.1	29.5	10.6	32.7	
CCCCCCCCOc1cc(OC)ccc1C(C)=O	69.4	40	21.2	38.3	
COc1cc(O)c(C(C)=O)cc1Br	3	41.8	15.6	31.4	Activity [6]: 3.8 U/ml; Activity [7]: 142.3 ng/L; Activity [8]: 6 U/ml; Activity [9]: 65.4 ng/L; Activity [10]: 9.9 nmol/mL; Activity [11]: 6.4 nmol/mL; Activity [12]: 76.3 U/ml; inhibition [13]: Active; Activity [14]: 78.1 U/ml; Activity [15]: 179.5 ng/L; inhibition [16]: Active; Activity [17]: 57.6 ng/L
Cc1c(C)c2c(c(C)c1O)CCC(C)(C(=O)O)O2 (centres undefined) [TROLOX]	0.2	0.2	0.6	0.3	
COc1ccc(C(C)=O)c(O)c1 [PAEONOL]	0.2	42.8	5.8	16	Activity [6]: 4.6 U/ml; Activity [7]: 137.1 ng/L; Activity [8]: 4.1 U/ml; Activity [9]: 66.2 ng/L; Activity [10]: 8.9 nmol/mL; Activity [11]: 7.9 nmol/mL; Activity [12]: 62.5 U/ml; inhibition [13]: Active; Activity [14]: 68.1 U/ml; Activity [15]: 155.5 ng/L; inhibition [16]: Active; solubility [5]: Soluble; Activity [17]: 61.1 ng/L
Cc1ccc(-c2cc(C(F)(F)F)nn2-c2ccc(S(N)(=O)=O)cc2)cc1 [CELECOXIB]					Activity [19]: 7.3 nmol/mL; Activity [20]: 78 U/ml; inhibition [21]: Active; Activity [22]: 61.6 ng/L; Activity [23]: 6.3 U/ml; Activity [24]: 135.3 ng/L
CCCCCCOc1cc(OC)ccc1C(C)=O	84.4	42.6	18	42.1	
CCCCCCCCCCOc1cc(OC)c(Br)cc1C(C)=O	29.7	35.1	15	34.7	
